These results are taken from ChEMBL document CHEMBL1139577, “Discovery of 3-OH-3-methylpipecolic hydroxamates: potent orally active inhibitors of aggrecanase and MMP-13” (Bioorg Med Chem Lett, 2005).

The nature of data set [1]: Inhibitory concentration against aggrecanase from porcine chondrocytes using [35S]-sulfate (5 mCi/ml) as radioligand and adding IL-1alpha (5 ng/ml) incubated for 10h. Set-up: species or system Sus scrofa. In outline: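 Cell-based assay in porcine chondrocytes. Glycosaminoglycan chains were labelled by including [³⁵S]sulfate (5 mCi/ml) in the culture medium, and unincorporated label was washed out before aggrecan degradation was assessed.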

The target of data set [2] is Disintegrin and metalloproteinase domain-containing protein 17 (Rattus norvegicus, UniProt Q9Z1K9). Nature of the data set: Inhibitory concentration against rat TACE.
A short description of data set [3]: Inhibitory concentration against MMP-13.
For data set [4], the target named is T1, Interstitial collagenase (Homo sapiens, UniProt P03956).
T1 sequence (P03956 whole entry): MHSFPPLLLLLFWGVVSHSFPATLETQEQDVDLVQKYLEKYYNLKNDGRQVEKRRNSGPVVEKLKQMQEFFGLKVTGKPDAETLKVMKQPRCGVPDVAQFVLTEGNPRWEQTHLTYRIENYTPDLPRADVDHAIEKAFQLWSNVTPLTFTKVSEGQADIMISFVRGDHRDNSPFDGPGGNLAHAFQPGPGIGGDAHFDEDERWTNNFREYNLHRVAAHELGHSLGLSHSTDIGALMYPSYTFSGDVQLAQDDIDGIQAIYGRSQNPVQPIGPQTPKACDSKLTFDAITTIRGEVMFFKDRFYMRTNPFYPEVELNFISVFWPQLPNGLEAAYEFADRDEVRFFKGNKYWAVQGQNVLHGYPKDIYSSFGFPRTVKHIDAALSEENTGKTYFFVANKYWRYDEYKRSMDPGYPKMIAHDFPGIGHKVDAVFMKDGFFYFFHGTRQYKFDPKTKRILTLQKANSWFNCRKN
The data set is described as follows: Inhibitory concentration against MMP-1.

Data set [5] addresses T2, A disintegrin and metalloproteinase with thrombospondin motifs 4 (Homo sapiens) (UniProt O75173).
T2 sequence (whole entry): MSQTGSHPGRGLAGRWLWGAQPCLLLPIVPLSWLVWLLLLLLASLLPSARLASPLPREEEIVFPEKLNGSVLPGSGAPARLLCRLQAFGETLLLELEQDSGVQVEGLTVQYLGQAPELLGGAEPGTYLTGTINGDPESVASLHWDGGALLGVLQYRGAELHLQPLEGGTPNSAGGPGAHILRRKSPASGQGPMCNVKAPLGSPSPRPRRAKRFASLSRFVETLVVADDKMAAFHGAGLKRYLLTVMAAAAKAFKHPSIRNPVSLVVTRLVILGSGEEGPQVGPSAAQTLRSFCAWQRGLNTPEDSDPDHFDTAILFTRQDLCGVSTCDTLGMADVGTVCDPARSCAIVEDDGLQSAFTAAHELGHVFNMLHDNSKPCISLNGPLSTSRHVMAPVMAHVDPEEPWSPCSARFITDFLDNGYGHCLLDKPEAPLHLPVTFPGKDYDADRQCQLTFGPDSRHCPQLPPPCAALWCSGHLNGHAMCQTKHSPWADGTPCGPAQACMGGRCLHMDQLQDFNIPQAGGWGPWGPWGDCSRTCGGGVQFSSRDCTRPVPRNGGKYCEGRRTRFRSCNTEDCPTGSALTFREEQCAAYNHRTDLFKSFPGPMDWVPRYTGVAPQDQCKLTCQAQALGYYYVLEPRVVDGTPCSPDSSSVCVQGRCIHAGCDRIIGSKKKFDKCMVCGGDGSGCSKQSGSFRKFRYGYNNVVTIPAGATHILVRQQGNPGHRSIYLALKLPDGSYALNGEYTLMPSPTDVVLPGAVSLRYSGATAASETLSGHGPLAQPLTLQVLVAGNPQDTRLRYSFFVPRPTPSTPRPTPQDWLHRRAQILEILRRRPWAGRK
Nature of the data set: Inhibitory concentration at 500 nM against aggrecanase from porcine chondrocytes using [35S]-sulfate (5 mCi/ml) as radioligand and adding IL-1alpha (5 ng/ml) incubated for 10h. The note with it: Sus scrofa, target entry is the homologue from another species.

Data set [6] in a line: Half life in rat. The data set is classed as ADME. The note with it: in vivo. In outline:
(§1)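 Male Sprague–Dawley rats with jugular vein catheters got an iv bolus of 5 mg/kg in glycerol formal. Jugular blood was drawn at 5, 15 and 30 min and at 1, 2, 4, 6, 8 and 24 h. Plasma was diluted with an equal volume of water, extracted with MTBE and assayed by LC–MS/MS. Parameters were derived by non-compartmental analysis.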

Data set [7] is described as follows: Half life in dog. The note with it: in vivo. The data set is classed as ADME, Canis lupus familiaris.
Data set [8] can be described thus: Clearance in dog. Format: ADME, organism-based, Canis lupus familiaris. The note with it: plasma, read-out: Clp.
A short description of data set [9]: Clearance in rat. The data set is classed as ADME, organism-based. The note with it: plasma, read-out: Clp. In outline:
as §1

Data set [10] deals with 72 kDa type IV collagenase (Homo sapiens, UniProt P08253). Nature of the data set: Inhibitory concentration against MMP-2.
For data set [11], the target named is Stromelysin-1 (Homo sapiens, UniProt P08254). The data set is described as follows: Inhibitory concentration against MMP-3.
Data set [12] has as its target Neutrophil collagenase (Homo sapiens, UniProt P22894). The data set is described as follows: Inhibitory concentration against MMP-8.
Data set [13] deals with Matrix metalloproteinase-9 (Homo sapiens, UniProt P14780). Nature of the data set: Inhibitory concentration against MMP-9.
For data set [14], the target named is Matrix metalloproteinase-14 (Homo sapiens, UniProt P50281). The data set is described as follows: Inhibitory concentration against MMP-14.
Data set [15] relates to Cricetinae gen. sp. The data set is described as follows: Potent inhibition of IL-1 induced aggrecan degradation in hamster. Format: functional, Cricetulus griseus.
The species named for data set [16] is Bos taurus. The data set is described as follows: Inhibition of IL-1 induced collagen degradation in bovine nasal cartilage explants. Format: functional.
In data set [17] the test system is Cricetinae gen. sp. The data set is described as follows: Potent inhibition of MMP-13 induced collagen degradation in hamster knee joints. Format: functional, Cricetulus griseus. The note with it: Knee joint.
Data set [18] concerns Cell line. Nature of the data set: Inhibition of IL-1 induced aggrecan degradation in human osteoarthritic cartilage. Format: functional, cell-based. The note with it: Cartilage tissue. An outline of the steps: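 Articular cartilage came from total knee replacement and was cut into 1 × 2 mm pieces. These were cultured in DMEM with 0.5% fetal bovine serum and stimulated with IL-1α (50 ng/ml) plus oncostatin M (50 ng/ml). After 48 h, released GAG in the medium was measured by DMMB; n = 2.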

The species entered for data set [19] is Bos taurus. The data set is described as follows: Inhibition of IL-1 induced aggrecan degradation in bovine nasal cartilage explants. Format: functional. An outline of the steps: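 Bovine nasal cartilage plugs (4 mm diameter and length) were cultured in serum-free DMEM with IL-1α plus inhibitor. After 48 h, samples were analysed for GAG content by the DMMB assay.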

Sequence of Disintegrin and metalloproteinase domain-containing protein 17 (Q9Z1K9 whole entry, the tested form may be a part): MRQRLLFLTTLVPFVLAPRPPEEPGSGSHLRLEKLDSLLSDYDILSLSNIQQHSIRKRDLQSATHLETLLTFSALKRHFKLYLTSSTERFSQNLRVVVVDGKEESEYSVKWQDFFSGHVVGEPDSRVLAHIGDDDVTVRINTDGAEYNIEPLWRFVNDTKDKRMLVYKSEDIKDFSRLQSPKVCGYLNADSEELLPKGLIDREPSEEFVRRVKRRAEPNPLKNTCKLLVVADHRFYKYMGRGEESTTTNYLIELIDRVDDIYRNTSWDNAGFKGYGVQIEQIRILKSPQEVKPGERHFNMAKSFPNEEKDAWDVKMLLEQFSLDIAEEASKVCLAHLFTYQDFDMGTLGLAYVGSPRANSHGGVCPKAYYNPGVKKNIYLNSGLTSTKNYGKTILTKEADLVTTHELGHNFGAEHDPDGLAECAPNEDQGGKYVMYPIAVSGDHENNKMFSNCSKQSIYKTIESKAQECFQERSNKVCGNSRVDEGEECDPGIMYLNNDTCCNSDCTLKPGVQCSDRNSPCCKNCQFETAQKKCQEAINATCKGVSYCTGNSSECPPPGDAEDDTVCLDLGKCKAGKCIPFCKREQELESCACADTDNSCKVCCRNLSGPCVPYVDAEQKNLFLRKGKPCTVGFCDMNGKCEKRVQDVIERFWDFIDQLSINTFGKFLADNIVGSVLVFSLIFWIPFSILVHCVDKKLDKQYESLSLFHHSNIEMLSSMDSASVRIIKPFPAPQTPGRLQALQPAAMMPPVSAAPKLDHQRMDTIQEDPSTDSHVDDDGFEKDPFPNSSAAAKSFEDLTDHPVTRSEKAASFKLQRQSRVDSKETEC
Sequence of Stromelysin-1 (P08254 whole entry): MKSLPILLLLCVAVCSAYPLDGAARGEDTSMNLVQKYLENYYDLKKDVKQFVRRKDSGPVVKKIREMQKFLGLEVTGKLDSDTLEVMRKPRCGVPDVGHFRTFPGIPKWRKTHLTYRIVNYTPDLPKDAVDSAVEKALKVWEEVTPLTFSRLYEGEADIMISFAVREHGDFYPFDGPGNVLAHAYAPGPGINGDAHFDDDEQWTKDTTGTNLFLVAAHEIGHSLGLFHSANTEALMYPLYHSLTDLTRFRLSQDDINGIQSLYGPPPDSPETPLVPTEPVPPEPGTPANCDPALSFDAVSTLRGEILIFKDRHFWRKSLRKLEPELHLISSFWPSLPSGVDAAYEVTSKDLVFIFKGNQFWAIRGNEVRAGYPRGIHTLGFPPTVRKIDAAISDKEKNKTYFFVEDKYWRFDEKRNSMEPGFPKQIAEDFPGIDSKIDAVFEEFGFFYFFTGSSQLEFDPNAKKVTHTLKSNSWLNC
Sequence of Neutrophil collagenase (P22894 whole entry): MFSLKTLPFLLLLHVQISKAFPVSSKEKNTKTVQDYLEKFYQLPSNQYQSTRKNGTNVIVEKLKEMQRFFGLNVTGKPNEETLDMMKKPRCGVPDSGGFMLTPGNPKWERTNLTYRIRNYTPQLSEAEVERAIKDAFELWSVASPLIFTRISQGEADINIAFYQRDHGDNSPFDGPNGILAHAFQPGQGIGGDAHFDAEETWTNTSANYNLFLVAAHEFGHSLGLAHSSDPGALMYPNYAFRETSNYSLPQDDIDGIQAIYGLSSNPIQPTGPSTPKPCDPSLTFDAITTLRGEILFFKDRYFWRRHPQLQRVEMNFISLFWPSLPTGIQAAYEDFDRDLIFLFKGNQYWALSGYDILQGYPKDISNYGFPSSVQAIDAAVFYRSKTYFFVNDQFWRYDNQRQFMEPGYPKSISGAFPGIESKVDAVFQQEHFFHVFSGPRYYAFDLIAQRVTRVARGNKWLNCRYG
Sequence of Matrix metalloproteinase-9 (P14780 whole entry): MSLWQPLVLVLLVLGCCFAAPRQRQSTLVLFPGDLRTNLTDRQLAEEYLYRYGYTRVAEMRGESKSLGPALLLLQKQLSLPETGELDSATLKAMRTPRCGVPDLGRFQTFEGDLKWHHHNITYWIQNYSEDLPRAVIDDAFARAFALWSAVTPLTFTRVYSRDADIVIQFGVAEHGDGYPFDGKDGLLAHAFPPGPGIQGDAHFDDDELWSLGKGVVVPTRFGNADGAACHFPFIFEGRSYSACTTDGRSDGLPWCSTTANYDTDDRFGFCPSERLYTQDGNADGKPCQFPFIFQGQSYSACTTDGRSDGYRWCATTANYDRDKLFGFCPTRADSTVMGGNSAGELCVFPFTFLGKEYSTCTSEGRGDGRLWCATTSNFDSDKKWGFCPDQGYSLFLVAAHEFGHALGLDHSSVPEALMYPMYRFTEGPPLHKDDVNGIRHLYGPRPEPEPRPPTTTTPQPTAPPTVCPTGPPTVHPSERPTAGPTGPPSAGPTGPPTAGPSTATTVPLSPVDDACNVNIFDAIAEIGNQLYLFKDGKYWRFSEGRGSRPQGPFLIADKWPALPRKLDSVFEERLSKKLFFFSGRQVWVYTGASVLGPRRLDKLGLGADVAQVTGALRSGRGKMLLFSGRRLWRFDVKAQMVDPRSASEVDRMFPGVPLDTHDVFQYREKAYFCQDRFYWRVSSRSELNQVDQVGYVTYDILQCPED
Sequence of 72 kDa type IV collagenase (P08253 whole entry): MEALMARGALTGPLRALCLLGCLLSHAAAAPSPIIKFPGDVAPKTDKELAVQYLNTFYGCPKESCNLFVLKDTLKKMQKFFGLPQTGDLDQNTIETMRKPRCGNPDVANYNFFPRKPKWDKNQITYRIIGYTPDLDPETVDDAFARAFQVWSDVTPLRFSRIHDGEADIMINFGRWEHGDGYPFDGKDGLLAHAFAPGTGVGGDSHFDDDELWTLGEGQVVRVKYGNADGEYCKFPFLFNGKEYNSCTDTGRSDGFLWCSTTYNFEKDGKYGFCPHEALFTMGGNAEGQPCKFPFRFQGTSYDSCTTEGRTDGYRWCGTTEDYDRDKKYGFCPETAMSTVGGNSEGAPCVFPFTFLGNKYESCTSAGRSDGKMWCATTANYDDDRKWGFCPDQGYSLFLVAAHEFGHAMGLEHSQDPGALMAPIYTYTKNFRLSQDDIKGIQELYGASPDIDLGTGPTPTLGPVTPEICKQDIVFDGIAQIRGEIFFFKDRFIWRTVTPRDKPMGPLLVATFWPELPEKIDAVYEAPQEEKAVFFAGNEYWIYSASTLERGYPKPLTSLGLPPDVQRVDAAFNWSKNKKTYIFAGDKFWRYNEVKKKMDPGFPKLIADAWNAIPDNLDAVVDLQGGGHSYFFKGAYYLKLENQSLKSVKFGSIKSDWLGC

For `Cc1cc(F)ccc1COc1ccc(S(=O)(=O)N2CCC[C@@](C)(O)[C@@H]2C(=O)NO)cc1`, the figures for the IC50 in [1], in [2] and in data set [3] were 4.7 nM, 15 nM and 2.9 nM, respectively.
On to `C[C@@]1(O)CCCN(S(=O)(=O)c2ccc(OCc3cccc(Cl)c3)cc2)[C@H]1C(=O)NO`, for which the half-maximal inhibitory concentration (IC50) is 78 nM in [1], 860 nM in data set [4] and 2.5 nM in [3].
As to `Cc1ccc(F)cc1COc1ccc(S(=O)(=O)N2CCC[C@@](C)(O)[C@@H]2C(=O)NO)cc1`, the IC50 was found to be 15 nM in data set [1] and 2.5 nM in data set [3].
The corresponding values for `C[C@@]1(O)CCCN(S(=O)(=O)c2ccc(OCc3ccccc3Cl)cc2)[C@H]1C(=O)NO` are 3.7 nM and 1 nM.
In the case of `C[C@]1(O)CCCN(S(=O)(=O)c2ccc(OCc3ccc(F)cc3)cc2)[C@H]1C(=O)NO`, the concentration for half-maximal inhibition (IC50) in [1] is above 1000 nM; in data set [2], 11 nM; in data set [4] it was 1100 nM; in data set [3], 6.5 nM.
As to `C[C@@]1(O)CCCN(S(=O)(=O)c2ccc(OCc3ccccc3C#N)cc2)[C@H]1C(=O)NO`, the IC50 in data set [4] came out at 2700 nM; in data set [3] it was 9.7 nM. Besides, the inhibition in [5] worked out at 55%.
Consider `C[C@@]1(O)CCCN(S(=O)(=O)c2ccc(OCc3cccc4ccncc34)cc2)[C@H]1C(=O)NO`, for which the half-maximal inhibitory concentration (IC50) in data set [1] was 17 nM; in [4], 7800 nM; in data set [3] it was 18 nM.
In the case of `C[C@@]1(O)CCCN(S(=O)(=O)c2ccc(OCc3cnccn3)cc2)[C@H]1C(=O)NO`, the values for the half-maximal inhibitory concentration (IC50) in [4] and in data set [3] were 1600 nM and 7.4 nM, respectively. Moreover, in [5], the inhibition came to 8%.
As for `C[C@@]1(O)CCCN(S(=O)(=O)c2ccc(OCc3ccccc3F)cc2)[C@H]1C(=O)NO`, the results for the concentration for half-maximal inhibition (IC50) in data set [1], in [4] and in [3] were 14 nM, 180 nM and 0.49 nM, respectively.
On to `Cc1c(F)cccc1COc1ccc(S(=O)(=O)N2CCC[C@@](C)(O)[C@@H]2C(=O)NO)cc1`, for which the half-inhibitory concentration (IC50) is 11 nM in [1], 10 nM in [2], 1300 nM in data set [4] and 3.2 nM in data set [3].
For the compound `C[C@@]1(O)CCCN(S(=O)(=O)c2ccc(OCc3ccc(F)cc3)cc2)[C@H]1C(=O)NO` (stereo in doubt; 17), the 50% inhibitory concentration (IC50) was 14 nM in [2] and 420 nM in data set [4].
Consider `Cc1ncccc1COc1ccc(S(=O)(=O)N2CCC[C@@](C)(O)[C@@H]2C(=O)NO)cc1`, for which the figures for the IC50 in data set [1], in data set [4] and in [3] were 51 nM, 1600 nM and 1.5 nM, respectively.
Take `CC1(C)C[C@@H](O)CN(S(=O)(=O)c2ccc(OCc3ccc(Cl)cc3Cl)cc2)[C@H]1C(=O)NO`: the half-life in data set [6] and in [7] was 2 h throughout. The clearance was found to be 25 mL/min/kg in [8] and 44 mL/min/kg in [9].
As for `C[C@@]1(O)CCCN(S(=O)(=O)c2ccc(OCc3ccc(F)cc3)cc2)[C@H]1C(=O)NO` (stereo in doubt; 11), the half-maximal inhibitory concentration (IC50) in data set [1] was determined as 120 nM; in data set [2] it was 14 nM; in data set [4], 420 nM; in [3], 3.7 nM.
Take `Cc1ccccc1COc1ccc(S(=O)(=O)N2CCC[C@@](C)(O)[C@@H]2C(=O)NO)cc1`: the values for the IC50 in [1], in [4] and in data set [3] were 6.9 nM, 310 nM and 0.65 nM, respectively.
In the case of `C[C@@]1(O)CCCN(S(=O)(=O)c2ccc(OCc3cccc(F)c3)cc2)[C@H]1C(=O)NO`, the half-maximal inhibitory concentration (IC50) is 85 nM in data set [1], 340 nM in data set [4] and 1.5 nM in data set [3].
Regarding `CC[C@@]1(O)CCCN(S(=O)(=O)c2ccc(OCc3ccc(F)cc3)cc2)[C@H]1C(=O)NO`, the IC50 in [1] stood at 500 nM; in data set [2], 18 nM; in data set [4], 500 nM; in [3] it was 1.6 nM.
Turning to `C[C@@]1(O)CCCN(S(=O)(=O)c2ccc(OCc3cccc4cccnc34)cc2)[C@H]1C(=O)NO`, the IC50 was 19 nM in data set [1], 120 nM in data set [4] and 4.1 nM in data set [3].
Take `CC[C@]1(O)CCCN(S(=O)(=O)c2ccc(OCc3ccc(F)cc3)cc2)[C@H]1C(=O)NO`: the IC50 in data set [1] amounted to 490 nM; in data set [2], 1.7 nM; in [4], 1100 nM; in data set [3] it was 3.6 nM.
As for `C[C@@]1(O)CCCN(S(=O)(=O)c2ccc(OCc3ccncc3)cc2)[C@H]1C(=O)NO`, the IC50 is 190 nM in [4] and 2 nM in data set [3]. In data set [5], this compound displayed an inhibition of 8.1%.
For `CCCC[C@]1(O)CCCN(S(=O)(=O)c2ccc(OCc3ccc(F)cc3)cc2)[C@H]1C(=O)NO`, the half-inhibitory concentration (IC50) is 2000 nM in [1], 23 nM in data set [2], 2900 nM in [4] and 4.9 nM in data set [3].
In the case of `C[C@@]1(O)CCCN(S(=O)(=O)c2ccc(OCc3ccc(F)cc3Cl)cc2)[C@H]1C(=O)NO`, the half-life in data set [6] was 2 h; in data set [7], 4.6 h. Further, the half-maximal inhibitory concentration (IC50) in [1] was found to be 1.5 nM; in data set [4], 310 nM; in data set [10] it was 4 nM; in data set [11], 5 nM; in data set [12], 1 nM; in data set [13], 11 nM. Also, the concentration for half-maximal inhibition (IC50) in data set [3] is 0.9 nM; in data set [14], 83 nM; in data set [16], 100 nM; in data set [18], 6 nM; in data set [19] it was 10.3 nM. Further, the ED50 came to 4.6 mg/kg in data set [15] and 13 mg/kg in [17]. The results for the clearance in [8] and in data set [9] were 11 mL/min/kg and 13 mL/min/kg, respectively.
In the case of `COc1ccccc1COc1ccc(S(=O)(=O)N2CCC[C@@](C)(O)[C@@H]2C(=O)NO)cc1`, the IC50 was found to be 2600 nM in [4] and 18 nM in data set [3]. This compound also showed an inhibition in [5] of 73%.
Take `C[C@@]1(O)CCCN(S(=O)(=O)c2ccc(OCc3ccc(Cl)cc3F)cc2)[C@H]1C(=O)NO`: the half-maximal inhibitory concentration (IC50) in data set [1] is 7.9 nM; in data set [4], 120 nM; in [3], 0.87 nM.
The corresponding values for `C[C@@]1(O)CCCN(S(=O)(=O)c2ccc(OCc3ccnc(Cl)c3)cc2)[C@H]1C(=O)NO` are 15 nM, 520 nM and 0.43 nM.
